Measurements: ChEMBL document CHEMBL4651341, “The discovery of a novel series of compounds with single-dose efficacy against juvenile and adult Schistosoma species” (PLoS Negl Trop Dis, 2021)
Converted amounts (≈) assume the structure as drawn.

What was measured:
[1] = Mean observed clearance in Swiss albino male mice at 1 mg/kg per compound (administered iv in a mixture of 5 compounds to 3 mice) assessed by LCMS/MS.; type: ADME, organism-based; conditions: mouse, in vivo
Method in brief: (§1)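 Male Swiss albino mice (~30 g), 3 per experiment, mostly dosed as mixtures of 5 compounds iv via the lateral tail vein. Vehicle: 10% DMSO/90% 50 mM Na2HPO4 with 0.5% Tween-80. Blood sampled at 5, 15, 30 min and 1, 2, 4, 8, 24 h. Plasma stored at −20 °C and quantified by LC-MS after acetonitrile precipitation.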

[2] = Percentage of parent compound remaining after incubation for 30 minutes with cyropreserved mouse hepatocytes at a concentration of 1uM compound and […], determined by LCMS; type: ADME, tissue-based, Hepatocyte; conditions: cryopreserved mouse hepatocytes, read-out: Stability
Method in brief: (§2)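 Compound was incubated at 1 µM final (2 µM working solution mixed 1:1 with hepatocyte suspension) in supplemented KHB pH 7.4. Conditions: 37 °C, 5% CO2, gentle mixing, duplicates. Reaction quenched with ice-cold acetonitrile containing standard; analysed by LC-MS/MS. % remaining = AUC at t / AUC at T0.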

[3] = Concentration required to kill 50% HepG2 cells as detected by MTT staining; type: toxicity, cell-based; conditions: homo sapiens, read-out: TC50 (the source's name)
Schistosoma mansoni [4] = experiment: Concentration required to kill 50% of 42 day old worms 5 days after drug treatment.; type: functional, organism-based; conditions: Puerto Rican, 120 h
Method in brief: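 Adult S. mansoni were perfused from CD1 mice 6 weeks post-infection and washed. They were cultured 3 pairs per well in 1 mL DMEM with 2 mM glutamine, penicillin/streptomycin and 10% FCS […] at 37 °C, 5% CO2. Viability of individual worms was scored on day 5 (120 h).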

[5] = Mean time to peak plasma concentration in Swiss albino male mice at […] per compound (administered orally in a mixture of 5 compounds to 3 mice) assessed by LCMS/MS.; type: ADME, organism-based; conditions: mouse, po
[6] = Mean AUC inf in Swiss albino male mice at 1 mg/kg per compound (administered iv in a mixture of 5 compounds to 3 mice) assessed by LCMS/MS.; type: ADME, organism-based; conditions: mouse, in vivo; for AUC(0-inf): male, Swiss albino; method in brief: as §1
[7] = Mean volume of distribution at steady state in Swiss albino male mice at 1 mg/kg per compound (administered iv in a mixture of 5 compounds to 3 mice) assessed by LCMS/MS.; type: ADME, organism-based; conditions: mouse, in vivo, read-out: Volume
Method in brief: (§3)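 Male Swiss albino mice (~30 g), 3 per experiment, mostly dosed as mixtures of 5 compounds iv via the lateral tail vein. Vehicle: 10% DMSO/90% 50 mM Na2HPO4 with 0.5% Tween-80. Plasma stored at −20 °C and quantified by LC-MS after acetonitrile precipitation.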

[8] = Mean plasma concentration at 24h in Swiss albino male mice at […] per compound (administered orally in a mixture of 5 compounds to 3 mice) assessed by LCMS/MS.; type: ADME, organism-based; conditions: mouse, po
[9] = Mean plasma concentration at 4h in Swiss albino male mice at […] per compound (administered orally in a mixture of 5 compounds to 3 mice) assessed by LCMS/MS.; type: ADME, organism-based; conditions: mouse, po
[10] = Solubility at 25 degC of compound (diluted from DMSO) in PBS at pH 7.4 determined after 24h (1h sonication, 22h shaking, 1h sonication) by LCMS/MS; type: physicochemical
[11] = Partition coefficient of compound between n-octanol and PBS (pH7.4); type: physicochemical; conditions: octanol/water, pH 7.4
Method in brief: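 Shake-flask method using octanol and PBS pH 7.4, each pre-saturated with the other. Compound was shaken 2 h at 850 rpm, 25 °C, then the phases were separated by centrifugation and both layers diluted and analysed by LC-MS/MS. LogD = log(octanol AUC × relative dilution / buffer AUC).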

Schistosoma mansoni [12] = experiment: Concentration required to kill 50% of 21 day old worms 5 days after drug treatment.; type: functional, organism-based; conditions: Puerto Rican, 120 h
Method in brief: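 Juvenile S. mansoni (Puerto Rican strain) were perfused from CD1 mice 3 weeks post-infection and washed. They were cultured 6–8 per well in 200 µL DMEM with 2 mM glutamine, penicillin/streptomycin and 10% FCS at 37 °C, 5% CO2. Viability of individual worms was scored on day 5 after dosing (120 h).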

[13] = Mean oral bioavailability in Swiss albino male mice at […] per compound (administered in a mixture of 5 compounds to 3 mice) assessed by LCMS/MS.; also: dose 2.5 mg/kg; type: ADME, organism-based; conditions: male, Swiss albino, mouse, in vivo, read-out: Bioavailability
[14] = Plasma protein binding determined at 10uM by LC-MS/MS.; type: ADME, cell-free; conditions: mouse
Method in brief: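 Equilibrium dialysis of plasma spiked at 10 µM (0.1% DMSO) against PBS pH 7.4, 6 h at 37 °C, duplicates. Both chambers analysed by LC-MS/MS after acetonitrile precipitation. % free = buffer/plasma area ratio; recovery also calculated.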

[15] = Mean half-life in Swiss albino male mice at 1 mg/kg per compound (administered iv in a mixture of 5 compounds to 3 mice) assessed by LCMS/MS.; type: ADME, organism-based; conditions: mouse, in vivo; method in brief: as §3
[16] = Concentration required to kill 50% MRC-5 cells as detected by Alamar blue staining; type: toxicity, cell-based, MRC5; conditions: homo sapiens, read-out: TC50 (the source's name)
[17] = Percentage of parent compound remaining after incubation for 90 minutes with cyropreserved mouse hepatocytes at a concentration of 1uM compound and […], determined by LCMS; type: ADME, tissue-based, Hepatocyte; conditions: cryopreserved mouse hepatocytes, read-out: Stability; method in brief: as §2
[18] = male, Swiss albino, read-out: Clearance (converted)

solubility kinetic at 24 h [10] [µM]	SMILES	CC50 [3] [µM]	EC50 (Schistosoma mansoni [4]) [µM]	EC50 (Schistosoma mansoni [12]) [µM]	CC50 [16] [µM]	other results
1.05 (≈ 0.529 µg/mL)	COc1ccc(-c2c(C(F)(F)F)nc3cnc(-c4cccc(C(F)(F)C(F)(F)F)c4)cn23)cc1O	> 11.1	0.021	< 0.0106		clearance [1]: 54.3 mL/min/kg; remaining at 0.5 h, 1 µM [2]: 75.3%; Tmax [5]: 15 min; AUC [6]: 153 ng·h/mL; Vd [7]: 4.94 L/kg; concentration at 24 h [8]: 0.1 ng/mL; concentration at 4 h [9]: 8.54 ng/mL; Lipophilicity [11]: 4.65 =; bioavailability [13]: 9.77%; Binding [14]: 99.98%; half-life [15]: 127 min
1.19 (≈ 0.409 µg/mL)	Cc1nc2cnc(-c3cccc(C(C)C)c3)cn2c1-c1ccc(O)cc1	> 11.5	< 0.43	< 0.421	> 50	
	COc1ccc(-c2nnc3ccc(-c4cccc(C(C)C)c4)cn23)cn1			24.2	45.8	
	COc1ccc(-c2cnc3cnc(-c4cccc(OC(C)C)c4)cn23)c(OC)c1		12.7	12.5	> 48.9	
	COc1ccc(-c2cnc3cnc(-c4cccc(C(C)C)c4)cn23)cc1		1.85	2.43	9.04	Lipophilicity [11]: 5.36 =
29.8 (≈ 11.9 µg/mL)	COc1ccc(-c2c(C)nn3cnc(-c4cccc(C(F)(F)F)c4)cc23)cc1O			0.785		clearance [1, 18]: 195 mL/min/kg; remaining at 0.5 h, 1 µM [2]: 45.1%; AUC(0-inf) [6]: 43.2 ng·h/mL; Vd [7]: 3.18 L/kg; concentration at 24 h [8]: 0.1 ng/mL; concentration at 4 h [9]: 0.1 ng/mL; Lipophilicity [11]: 3.73 =; Binding [14]: 99.935%; half-life [15]: 14.4 min
	COc1cc(-c2cnc3cnc(-c4cccc(C(C)C)c4)cn23)ccc1O	26	1.41	1.63	> 50	Lipophilicity [11]: 4.75 =
	CC(C)c1cccc(-c2cn3c(-c4ccc(O)c(F)c4)cnc3cn2)c1	> 30	0.823	1.32	> 50	
	COc1ccc(-c2cnc3cnc(-c4cccc(Cl)c4)cn23)cc1		12.2	13.1	> 50	
	COc1ccc(-c2cnc3cnc(-c4cccc(OC(C)C)c4)cn23)cc1OC		5.56	9.51	28.7	
3.49 (≈ 1.35 µg/mL)	Cc1nc2cnc(-c3cccc(C(F)(F)F)c3)cn2c1-c1ccc(O)cc1F		0.29	< 0.614	18.7	remaining at 0.5 h, 1 µM [2]: 31.5%
	CC(C)Oc1cccc(-c2cn3c(-c4cnn(Cc5ccccc5)c4)cnc3cn2)c1		> 25	> 25	39.4	
	CC(C)c1cccc(-c2ccc3nnc(-c4cccc(NS(C)(=O)=O)c4)n3c2)c1			24.6	> 50	
	COc1ccc(-c2cnc3ccc(-c4cccc(C(C)C)c4)nn23)cc1O	9.24	5.59	8.26	11.3	
	CC(C)Oc1cccc(-c2cn3c(-c4ccnc(C(F)(F)F)c4)cnc3cn2)c1		> 25	> 25	> 49.2	
1.23 (≈ 0.427 µg/mL)	CC(C)c1cccc(-c2cn3c(-c4ccc(O)cc4F)cnc3cn2)c1	> 11.1	0.262	0.636	11.1	
	CCc1cccc(-c2cn3c(-c4ccc(OC)c(OC)c4)cnc3cn2)c1		1.06	2.79	29.9	
	COc1ccc(-c2cnc3cnc(-c4ccc(N5CCN(C)CC5)nc4)cn23)cc1		> 25	15	20.9	
0.672 (≈ 0.278 µg/mL)	CCc1nc2cnc(-c3cccc(C(F)(F)F)c3)cn2c1-c1ccc(OC)c(O)c1	> 30	< 0.133	0.0829	> 50	Lipophilicity [11]: 3.97 =
	Oc1ccc(-c2cnc3ccc(-c4cccc(C(F)(F)F)c4)nn23)c(F)c1		> 25	> 25	> 50	
	COc1ccc(-c2nnc3ccc(-c4cccc5c4OCC5)cn23)cc1OC			24.8	27.6	
	CCOc1cccc(-c2cn3c(-c4ccc(OC)cc4)cnc3cn2)c1		12.1	11	37.7	
6.63 (≈ 3.26 µg/mL)	CC(C)c1nc2cnc(-c3cccc(S(F)(F)(F)(F)F)c3)cn2c1-c1c(F)cc(O)cc1F	6.6	0.0238	< 0.012		clearance [1, 18]: 36.2 mL/min/kg; Tmax [5]: 15 min; AUC(0-inf) [6]: 231 ng·h/mL; Vd [7]: 2.64 L/kg; concentration at 24 h [8]: 0.1 ng/mL; remaining at 1.5 h, 1 µM [17]: 31.1%; concentration at 4 h [9]: 16.6 ng/mL; bioavailability [13]: 18.4%; half-life [15]: 106 min
	COc1ccc(-c2cnc3cnc(-c4cccc(OC)c4)cn23)cc1		6.75	12.6	> 49.9	
	CC(C)Oc1cccc(-c2ccc3nnc(-c4ccc(O)cc4)n3c2)c1			> 25	> 50	
1.73 (≈ 0.701 µg/mL)	Cc1nc2cnc(-c3cccc(C(F)(F)F)c3)cn2c1-c1c(F)cc(O)cc1F	8.4		0.172		clearance [1, 18]: 86 mL/min/kg; remaining at 0.5 h, 1 µM [2]: 42.3%; Tmax [5]: 15 min; AUC(0-inf) [6]: 99.6 ng·h/mL; Vd [7]: 1.8 L/kg; concentration at 24 h [8]: 0.1 ng/mL; concentration at 4 h [9]: 2.67 ng/mL; Lipophilicity [11]: 3.81 =; bioavailability [13]: 4%; Binding [14]: 99.88%; half-life [15]: 27.5 min
	CC(C)Oc1cccc(-c2cn3c(-c4ccc5[nH]ncc5c4)cnc3cn2)c1		7.19	7.5	22.2	
1.42 (≈ 0.529 µg/mL)	Oc1ccc(-c2cnn3ccc(-c4cccc(C(F)(F)F)c4)cc23)c(F)c1			2.65		clearance [1, 18]: 158 mL/min/kg; remaining at 0.5 h, 1 µM [2]: 50.9%; Tmax [5]: 15 min; AUC(0-inf) [6]: 52.7 ng·h/mL; Vd [7]: 2.85 L/kg; concentration at 24 h [8]: 0.1 ng/mL; concentration at 4 h [9]: 0.1 ng/mL; Lipophilicity [11]: 4.27 =; bioavailability [13]: 0%; Binding [14]: 100%; half-life [15]: 25 min
51.6 (≈ 23.9 µg/mL)	Oc1cc(F)c(-c2c(C3CCC3)nc3cnc(-c4ccc(F)c(C(F)(F)F)c4)cn23)c(F)c1	5.7	0.0586	0.0729		clearance [1, 18]: 7.9 mL/min/kg; Tmax [5]: 20 min; AUC(0-inf) [6]: 1060 ng·h/mL; Vd [7]: 4.74 L/kg; concentration at 24 h [8]: 21.7 ng/mL; remaining at 1.5 h, 1 µM [17]: 48.2%; concentration at 4 h [9]: 161 ng/mL; bioavailability [13]: 48.6%; half-life [15]: 550 min
	COc1ccc(-c2nnc3ccc(-c4cccc(C(C)C)c4)cn23)cc1			24.2	40.8	Lipophilicity [11]: 4.71 =

SMILES	solubility kinetic at 24 h [10] [µM]	CC50 [3] [µM]	EC50 (Schistosoma mansoni [4]) [µM]	EC50 (Schistosoma mansoni [12]) [µM]	CC50 [16] [µM]	other results
COc1ccc(-c2c(C(C)C)nc3cnc(-c4cccc(C(F)(F)F)c4)cn23)cc1OP(=O)(O)O	209 (≈ 106 µg/mL)	19.2		0.241		clearance [1, 18]: 345 mL/min/kg; remaining at 0.5 h, 1 µM [2]: 51.1%; AUC(0-inf) [6]: 25 ng·h/mL; Vd [7]: 4.06 L/kg; concentration at 24 h [8]: 0.1 ng/mL; concentration at 4 h [9]: 0.1 ng/mL; Lipophilicity [11]: 0.09 =; Binding [14]: 96.79%; half-life [15]: 22.6 min
